The values below come from PMC7174984 (Bioconjugate chemistry, 2020).

Like-named read-outs stand apart in the source and are kept apart here.

The subject of data set [1] is MDA-MB-231 cells. Kind of data set: BSA-FITC and dye colocalization by confocal microscopy. In kind it is cell-based, Human. A digest of the protocol:
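50,000 MDA-MB-231 cells (grown in DMEM/10% FBS, 37 °C, 5% CO₂) incubated with test dye (10 μM) and equimolar BSA-FITC, either mixed just before use, preincubated 24 h, or added with BSA-FITC whose Cys34 was blocked by 24 h 6-maleimidohexanoic acid pretreatment. Cells then washed twice with PBS and imaged confocally (NIR: 670 nm excitation, 716−789 nm; FITC: 490 nm excitation, 500−589 nm). Pearson coefficient computed.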

For data set [2], the system named is HepG2 cells. The experiment in a line: Cellular uptake of dyes into HepG2 liver cancer cells. In kind it is cell-based. The note with it: compared with MDA-MB-231 data. A digest of the protocol: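 HepG2 cells kept in DMEM with 10% FBS at 37 °C and 5% CO₂, passaged at 70% confluency. Live-cell dye uptake imaged by confocal microscopy with a 20×/0.75 water objective; NIR excitation at 670 nm, detection at 716−789 nm.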

For data set [3], the system named is OATP1B3. The note with it: ARCePE prostate cancer xenograft; cited from earlier work.
Data set [4] relates to subcutaneous triple negative breast tumors (E0771). Type of data set: in vivo, C57Bl/6 mice. The note with it: 25 nmol iv. A digest of the protocol: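 Female C57Bl/6 mice, 6 wk old (20−30 g), inoculated subcutaneously in left flank with 5 × 10⁶ E0771 cells in PBS. 25 nmol test compound in 10% BSA given iv; NIR imaging (760 nm excitation, 4 mW/cm²) at 0.5, 1, 2, 4, 24 and 48 h. TBR = tumor fluorescence over nearby healthy tissue; at least 3 animals per time point; mean ± s.d.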

Data set [5] can be described thus: Pharmacokinetics, clearance and urinary excretion. In kind it is in vivo, CD-1 mice. The settings on record: 25 nmol iv. A digest of the protocol: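 Healthy CD-1 mice (25 g) dosed iv with 25 nmol test compound in saline with 10% BSA. Blood taken at 0, 10, 30, 60, 120, 180, 240 and 300 min, spun 3000 rpm for 20 min; plasma fluorescence read by NIR imaging. For excretion, male mice had the penis ligated before dosing and were killed at 4 h; urine fluorescence read by spectrophotometer.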

For data set [6], the target named is T1, HSA (Homo sapiens, UniProt P02768). The experiment in a line: UV-vis/fluorescence spectroscopy of dye interaction with albumin. Type of data set: binding. The note with it: for formation of noncovalent adduct with albumin: UV absorbance maximum shift on mixing with HSA or serum.
T1 sequence (P02768 25-609): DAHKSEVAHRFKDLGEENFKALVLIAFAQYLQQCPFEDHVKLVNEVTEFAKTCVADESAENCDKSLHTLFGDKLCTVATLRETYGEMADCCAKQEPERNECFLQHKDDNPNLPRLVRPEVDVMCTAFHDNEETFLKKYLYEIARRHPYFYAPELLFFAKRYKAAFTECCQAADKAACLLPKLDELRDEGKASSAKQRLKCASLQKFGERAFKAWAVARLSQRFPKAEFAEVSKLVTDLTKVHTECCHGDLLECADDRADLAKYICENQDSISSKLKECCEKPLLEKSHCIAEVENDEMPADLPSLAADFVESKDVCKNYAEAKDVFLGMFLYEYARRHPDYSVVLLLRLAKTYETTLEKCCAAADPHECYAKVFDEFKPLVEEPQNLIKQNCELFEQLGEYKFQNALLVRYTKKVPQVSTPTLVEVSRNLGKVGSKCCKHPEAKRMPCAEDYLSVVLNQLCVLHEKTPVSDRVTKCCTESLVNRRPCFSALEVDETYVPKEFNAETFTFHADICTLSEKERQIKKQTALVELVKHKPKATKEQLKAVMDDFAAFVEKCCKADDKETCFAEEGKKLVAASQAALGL
Data set [7] is described as follows: Biodistribution in resected tumors and organs at 48 h post-injection. The note with it: 25 nmol iv, tumors and organs resected 48 h post-injection. Type of data set: in vivo, C57Bl/6 mice. A digest of the protocol: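 Tumor-bearing C57Bl/6 mice (subcutaneous E0771) anesthetized with ketamine (100 mg/kg) and xylazine (10 mg/kg), abdomen opened by midline incision; 25 nmol test compound in 10% BSA given iv. Imaged at 48 h with intraoperative NIR system (760 nm excitation, 4 mW/cm²; 800 nm emission). ROI signal/background ratio over organs or tumor; at least 3 animals; one-way ANOVA with Tukey test; mean ± s.d.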

Data set [8] relates to MDA-MB-231 cells. Kind of data set: Cellular uptake of dyes, blocking experiment. Type of data set: cell-based, Human. The note with it: for effect of BSA added to SFM on cellular uptake: BSA only in the media, FACS; for effect of serum on cellular uptake: media with 10% FBS versus serum free media; for effect of BSP on cellular uptake in SFM: 250 μM BSP. A digest of the protocol:
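MDA-MB-231 cells (50,000) seeded in serum medium overnight, then starved 4 h in serum-free medium. Groups: no serum (reference), 10% FBS, and 250 μM BSP preblock for 5 min with or without serum. Test compound added for 30 min, then washed. Read by confocal (670 nm excitation) or by FACS after enzyme-free detachment (633 nm excitation, 750/45 emission). Separate arms used DMOG 24 h beforehand for hypoxia, or BSA alone in medium.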

Data set [9] deals with OATP1B3. The settings on record: PC-3 prostate cancer xenograft; cited from earlier work.
For data set [10], the target named is T1, HSA. The settings on record: absorption maxima red-shifted in presence of albumin; cited from earlier work.
For data set [11], the system named is albumin. The note with it: cited from earlier work.

Take `CC1(C)C(/C=C/C2=C(Cl)C(=C/C=C3\N(CCCCCC(=O)O)c4ccccc4C3(C)C)/CCC2)=[N+](CCCCCC(=O)O)c2ccccc21` [1-Cl]: the “Pearson coefficient of colocalization” value in data set [1] (1-Cl preincubated with Cys34-blocked BSA-FITC) is given as 0.56. Besides, in data set [1] (dye 10 μM and ~1 equiv BSA-FITC, noncovalent adduct), the “Pearson coefficient of colocalization with BSA-FITC” value is 0.65. Besides, the “uptake into HepG2 cells, trend” value in data set [2] is reported as “followed the same trends”. In data set [3], the “reduction of tumor uptake on OATP1B3 knockdown” value is on record as ~ 25%. Moreover, the “time post-injection at which high contrast was observed” value in data set [4] is 48 h. Besides, in data set [4] (48 h post-injection), the “maximum TBR” value came to 3.5. Moreover, the “tumor accumulation and persistence” value in [4] (up to 48 h) is “high tumor accumulation and prolonged retention”. Further, the urinary excretion result in [5] (CD-1 mice) is reported as “Insignificant urinary excretion”. Besides, the “blood plasma (fluorescence) elimination half-life” value in data set [5] (healthy CD-1 mice, plasma fluorescence up to 5 h) is 3.253 h. For the same compound, in data set [6], the “formation of noncovalent adduct with albumin” value (shortened to “formation”) is “form a non-covalent adduct with albumin”. Further, in data set [6] (up to 50 equiv BSP, either order of addition), the “displacement of dye from albumin by BSP” value is listed as “not displaced from albumin by BSP”. In addition, the “persistence in body at 48 h (biodistribution)” value in data set [7] is given as “persisted”. In addition, in data set [8], the “effect of BSA added to SFM on cellular uptake” value (“effect of BSA added to SFM” for short) is given as “almost identical to those in serum” and the “effect of serum on cellular uptake” value is listed as “suppressed”. Also, in data set [8] (serum free media, 250 μM BSP preblock, dye 20 μM, FACS quantitation), the “decrease of uptake by BSP” value is listed as 40−50%. In addition, in data set [9], the “reduction of tumor uptake on OATP1B3 knockdown” value is on record as “approximately 40%”.
`CC1(C)C(=CC=C2CCCC(C=CC3=[N+](CCCCS(=O)(=O)[O-])c4ccccc4C3(C)C)=C2Cl)N(CCCCS(=O)(=O)[O-])c2ccccc21.[Na+]` [2-Cl]: in data set [6], the “formation” value is given as “appear to form noncovalent adducts”. In [8] (serum free media), the “effect of BSP on cellular uptake in SFM” value is recorded as “suppressed”. For the same compound, in [8], the “effect of BSA added to SFM” value is given as “suppressed” and the “effect of serum on cellular uptake” value is “suppressed”.
In the case of `CCCN1C(=CC=C2CCCC(C=CC3=[N+](CCC)c4ccccc4C3(C)C)=C2Cl)C(C)(C)c2ccccc21.[I-]` [4-Cl], in data set [10], the “formation” value is reported as “implying noncovalent complexation”.
As for `O=C1OC(c2ccc(O)c(S(=O)(=O)O)c2)(c2ccc(O)c(S(=O)(=O)O)c2)c2c(Br)c(Br)c(Br)c(Br)c21` [BSP, Bromosulfophthalein], the “fraction bound to albumin” value in data set [11] (after iv injection) was “more than 99%”. Further, in data set [11] (equimolar concentrations of BSP and albumin), the “unbound BSP” value was “less than 0.1%”.
As to `CC1(C)C(/C=C/C=C/C=C/C=C2\N(CCCCS(=O)(=O)[O-])c3ccc4ccccc4c3C2(C)C)=[N+](CCCCS(=O)(=O)[O-])c2ccc3ccccc3c21.[Na+]` [ICG], the “formation” value in data set [6] is given as “appear to form noncovalent adducts”. The “effect of BSP on cellular uptake in SFM” value in [8] (serum free media) is given as “suppressed”. In data set [8], the “effect of BSA added to SFM” value is “suppressed” and the “effect of serum on cellular uptake” value was “suppressed”.
